In brackets after ≈: the same amount, converted by molar mass. Blank lines part the entries; values can stand above or below the compound they belong to.
Assays:
[1] = biological target: 11-beta-hydroxysteroid dehydrogenase 1 (Homo sapiens, UniProt P28845); experiment: Inhibition of human 11beta-HSD1 expressed in CHO-K1 cells using cortisone as substrate after 3 hrs by HTRF assay; assay type: cell-based; settings: read-out: IC50
Summary of the method: (§1)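 Cells overexpressing human or mouse 11β-HSD1 incubated with cortisone plus compound for 3 h; cortisol measured by HTRF. IC50 fitted from concentration-dependent inhibition curves; means ± SEM of triplicate experiments.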

[2] = biological target: 11-beta-hydroxysteroid dehydrogenase 1 (Mus musculus, UniProt P50172); experiment: Inhibition of mouse 11beta-HSD1 expressed in CHO-K1 cells using cortisone as substrate after 3 hrs by HTRF assay; assay type: cell-based; summary of the method: as §1
Mus musculus [3] = experiment: Ex-vivo inhibition of 11betaHSD1 in C57BL/6 mouse fat at 20 mg/kg, po after 2 hrs by ELISA; assay type: functional; settings: C57BL/6, 2 h
Summary of the method: (§2)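 Normal mice dosed orally (1, 5, 10 or 20 mpk); 11β-HSD1 activity in fat tissue measured ex vivo 2 h post-dose.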

[4] = Metabolic stability in human liver microsomes assessed as compound remaining after 30 mins; assay type: ADME, Microsome; settings: read-out: Stability
Summary of the method: (§3)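 Human and rat liver microsomes incubated with compound for 30 min; stability reported as percent parent compound remaining.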

[5] = Metabolic stability in rat liver microsomes assessed as compound remaining after 30 mins; assay type: ADME, Microsome; settings: read-out: Stability; summary of the method: as §3
Mus musculus [6] = experiment: Ex-vivo inhibition of 11betaHSD1 in C57BL/6 mouse liver at 20 mg/kg, po after 2 hrs by ELISA; assay type: functional; settings: C57BL/6, Liver
Summary of the method: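 Normal mice given 20 mpk orally; liver tissue taken 2 h after dosing and 11β-HSD1 activity measured ex vivo as % inhibition relative to vehicle.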

[7] = biological target: T1, 11-beta-hydroxysteroid dehydrogenase type 2 (Homo sapiens) (UniProt P80365); experiment: Inhibition of human 11beta-HSD2 expressed in HEK293 cells using […] as substrate at 10 uM after 24 hrs by HTRF assay; assay type: cell-based
T1 sequence (whole entry): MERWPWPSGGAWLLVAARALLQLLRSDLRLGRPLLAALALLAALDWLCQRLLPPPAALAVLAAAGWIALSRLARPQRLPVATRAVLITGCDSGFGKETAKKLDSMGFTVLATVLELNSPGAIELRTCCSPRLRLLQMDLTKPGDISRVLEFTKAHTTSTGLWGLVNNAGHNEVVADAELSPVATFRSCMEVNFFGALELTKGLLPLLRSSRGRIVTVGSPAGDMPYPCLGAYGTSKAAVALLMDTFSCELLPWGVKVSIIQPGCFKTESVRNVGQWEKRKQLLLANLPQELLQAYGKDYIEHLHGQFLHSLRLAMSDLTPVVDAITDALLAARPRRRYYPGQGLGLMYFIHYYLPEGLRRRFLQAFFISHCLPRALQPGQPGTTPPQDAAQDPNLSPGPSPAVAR

[8] = Metabolic stability in plasma at 10 uM after 30 mins; assay type: ADME, cell-free; settings: read-out: Stability
Summary of the method: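 Compound incubated in plasma for 30 min; stability given as percent remaining.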

Cytochrome P450 1A2 = biological target: T2, Cytochrome P450 1A2 (Homo sapiens, UniProt P05177); experiment: Inhibition of CYP1A2 incubated for 20 mins prior to substrate addition measured after 20 mins by fluorimetric assay; assay type: ADME
T2 sequence (P05177 whole entry): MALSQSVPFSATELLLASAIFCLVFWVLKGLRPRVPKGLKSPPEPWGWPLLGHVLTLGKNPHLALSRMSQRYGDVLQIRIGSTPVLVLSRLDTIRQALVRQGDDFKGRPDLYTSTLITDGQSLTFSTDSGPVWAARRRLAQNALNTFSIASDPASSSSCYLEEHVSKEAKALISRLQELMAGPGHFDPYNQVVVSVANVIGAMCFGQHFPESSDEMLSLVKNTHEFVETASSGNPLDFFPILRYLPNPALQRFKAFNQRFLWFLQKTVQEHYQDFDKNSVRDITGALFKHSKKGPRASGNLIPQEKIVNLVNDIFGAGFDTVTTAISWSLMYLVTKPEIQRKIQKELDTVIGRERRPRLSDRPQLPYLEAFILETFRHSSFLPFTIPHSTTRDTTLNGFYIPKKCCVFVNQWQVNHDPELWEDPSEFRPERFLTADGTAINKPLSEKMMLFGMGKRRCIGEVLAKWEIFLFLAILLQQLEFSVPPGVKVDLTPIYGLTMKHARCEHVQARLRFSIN

Cytochrome P450 2C19 = Cytochrome P450 2C19 (Homo sapiens, UniProt P33261); experiment: Inhibition of CYP2C19 incubated for 20 mins prior to substrate addition measured after 20 mins by fluorimetric assay; assay type: ADME
Cytochrome P450 2D6 = Cytochrome P450 2D6 (Homo sapiens, UniProt P10635); experiment: Inhibition of CYP2D6 incubated for 20 mins prior to substrate addition measured after 20 mins by fluorimetric assay; assay type: ADME
Cytochrome P450 3A4 = Cytochrome P450 3A4 (Homo sapiens, UniProt P08684); experiment: Inhibition of CYP3A4 incubated for 20 mins prior to substrate addition measured after 20 mins by fluorimetric assay; assay type: ADME
Cytochrome P450 2C9 = Cytochrome P450 2C9 (Homo sapiens, UniProt P11712); experiment: Inhibition of CYP2C9; assay type: ADME
[9] = Cmax in Sprague-Dawley rat at 10 mg/kg, po; assay type: ADME, organism-based; set-up: dose 10 mg/kg, route oral; settings: in vivo
[10] = Terminal elimination half life in Sprague-Dawley rat at 10 mg/kg, po; assay type: ADME, organism-based; set-up: dose 10 mg/kg, route oral; settings: in vivo, read-out: beta t1/2 (converted)
[11] = AUC in Sprague-Dawley rat at 10 mg/kg, po; assay type: ADME, organism-based; set-up: dose 10 mg/kg, route oral; settings: plasma
[12] = Clearance in Sprague-Dawley rat at 10 mg/kg, po; assay type: ADME, organism-based; set-up: dose 10 mg/kg, route oral; settings: in vivo
[13] = Oral bioavailability in Sprague-Dawley rat at 10 mg/kg; assay type: ADME, organism-based; settings: in vivo
Mus musculus [14] = experiment: Ex-vivo inhibition of 11betaHSD1 in C57BL/6 mouse fat at 1 mg/kg, po after 2 hrs by ELISA; assay type: functional; settings: C57BL/6, 2 h; summary of the method: as §2
Mus musculus [15] = experiment: Ex-vivo inhibition of 11betaHSD1 in C57BL/6 mouse fat at 5 mg/kg, po after 2 hrs by ELISA; assay type: functional; settings: C57BL/6, 2 h; summary of the method: as §2
Mus musculus [16] = experiment: Ex-vivo inhibition of 11betaHSD1 in C57BL/6 mouse fat at 10 mg/kg, po after 2 hrs by ELISA; assay type: functional; settings: C57BL/6, 2 h; summary of the method: as §2
[17] = Cmax in cynomolgus monkey at 10 mg/kg, po; assay type: ADME, organism-based, Macaca fascicularis; set-up: dose 10 mg/kg, route oral; settings: in vivo
[18] = Terminal elimination half life in cynomolgus monkey at 10 mg/kg, po; assay type: ADME, organism-based, Macaca fascicularis; set-up: dose 10 mg/kg, route oral; settings: in vivo, read-out: beta t1/2 (converted)
[19] = AUC in cynomolgus monkey at 10 mg/kg, po; assay type: ADME, organism-based, Macaca fascicularis; set-up: dose 10 mg/kg, route oral; settings: plasma
Cynomolgus monkey [20] = experiment: Ex-vivo inhibition of 11beta-HSD1 in cynomolgus monkey shoulder fat at 10 mg/kg, po after 2 hrs by ELISA; assay type: functional; settings: Macaca fascicularis
Summary of the method: (§4)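 Cynomolgus monkeys dosed orally at 10 mpk; 11β-HSD1 activity measured ex vivo in shoulder, inguinal and abdominal cavity fat at 2 h. Means, n = 2 monkeys per group, versus vehicle.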

Cynomolgus monkey [21] = experiment: Ex-vivo inhibition of 11beta-HSD1 in cynomolgus monkey inguinal fat at 10 mg/kg, po after 2 hrs by ELISA; assay type: functional; settings: Macaca fascicularis; summary of the method: as §4
Cynomolgus monkey [22] = experiment: Ex-vivo inhibition of 11beta-HSD1 in cynomolgus monkey abdominal fat at 10 mg/kg, po after 2 hrs by ELISA; assay type: functional; settings: Macaca fascicularis, Abdomen; summary of the method: as §4
Mus musculus [23] = experiment: Ex-vivo inhibition of 11betaHSD1 in po dosed C57BL/6 mouse fat after 2 hrs by ELISA; assay type: functional, organism-based; summary of the method: as §2
[24] = Aqueous solubility of the compound; assay type: physicochemical; settings: buffer

11-beta-hydroxysteroid dehydrogenase 1 (Mus musculus, UniProt P50172), sequence (P50172 whole entry): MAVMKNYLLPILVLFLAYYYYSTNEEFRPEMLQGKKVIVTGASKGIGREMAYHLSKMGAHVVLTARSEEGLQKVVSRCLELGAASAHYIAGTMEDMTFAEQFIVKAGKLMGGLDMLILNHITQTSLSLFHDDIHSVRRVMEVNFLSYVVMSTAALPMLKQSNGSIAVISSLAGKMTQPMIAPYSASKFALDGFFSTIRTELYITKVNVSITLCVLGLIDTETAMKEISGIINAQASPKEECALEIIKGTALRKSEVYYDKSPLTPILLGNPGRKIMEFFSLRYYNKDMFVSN
11-beta-hydroxysteroid dehydrogenase 1 (Homo sapiens, UniProt P28845), sequence (P28845 whole entry): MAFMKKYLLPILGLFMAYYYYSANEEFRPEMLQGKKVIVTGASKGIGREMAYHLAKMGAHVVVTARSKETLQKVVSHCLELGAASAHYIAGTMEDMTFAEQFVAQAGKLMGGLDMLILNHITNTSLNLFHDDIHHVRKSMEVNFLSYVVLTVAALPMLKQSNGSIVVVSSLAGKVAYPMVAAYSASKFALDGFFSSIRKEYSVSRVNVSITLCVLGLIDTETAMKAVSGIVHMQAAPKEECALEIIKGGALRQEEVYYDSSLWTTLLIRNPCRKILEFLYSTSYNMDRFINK
Cytochrome P450 2C19, sequence (P33261 whole entry): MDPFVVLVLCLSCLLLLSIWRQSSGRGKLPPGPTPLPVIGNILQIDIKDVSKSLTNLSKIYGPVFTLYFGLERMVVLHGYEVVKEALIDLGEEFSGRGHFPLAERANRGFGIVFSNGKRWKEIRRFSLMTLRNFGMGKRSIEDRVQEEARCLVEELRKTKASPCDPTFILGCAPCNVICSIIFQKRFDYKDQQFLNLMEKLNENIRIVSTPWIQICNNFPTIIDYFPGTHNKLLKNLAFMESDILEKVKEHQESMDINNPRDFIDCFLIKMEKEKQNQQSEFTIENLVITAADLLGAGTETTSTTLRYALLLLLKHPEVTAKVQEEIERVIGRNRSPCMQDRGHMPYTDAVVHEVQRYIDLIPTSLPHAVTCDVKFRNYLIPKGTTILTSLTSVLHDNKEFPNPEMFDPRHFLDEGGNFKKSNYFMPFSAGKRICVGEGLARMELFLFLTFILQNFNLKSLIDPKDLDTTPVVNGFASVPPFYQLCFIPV
Cytochrome P450 2D6, sequence (P10635 whole entry): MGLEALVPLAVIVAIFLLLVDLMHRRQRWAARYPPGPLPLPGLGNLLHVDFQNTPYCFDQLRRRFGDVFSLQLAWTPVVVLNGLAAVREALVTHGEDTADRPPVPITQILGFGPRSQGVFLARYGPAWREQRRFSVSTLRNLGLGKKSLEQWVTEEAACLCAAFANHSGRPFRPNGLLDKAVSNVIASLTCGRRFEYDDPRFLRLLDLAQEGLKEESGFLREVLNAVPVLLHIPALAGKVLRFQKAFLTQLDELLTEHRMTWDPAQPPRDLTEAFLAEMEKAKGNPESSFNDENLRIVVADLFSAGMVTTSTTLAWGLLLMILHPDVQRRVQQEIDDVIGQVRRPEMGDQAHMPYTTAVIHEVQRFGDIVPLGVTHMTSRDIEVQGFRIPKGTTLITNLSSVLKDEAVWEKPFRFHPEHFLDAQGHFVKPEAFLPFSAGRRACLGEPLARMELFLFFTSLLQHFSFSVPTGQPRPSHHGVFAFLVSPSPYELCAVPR
Cytochrome P450 2C9, sequence (P11712 whole entry): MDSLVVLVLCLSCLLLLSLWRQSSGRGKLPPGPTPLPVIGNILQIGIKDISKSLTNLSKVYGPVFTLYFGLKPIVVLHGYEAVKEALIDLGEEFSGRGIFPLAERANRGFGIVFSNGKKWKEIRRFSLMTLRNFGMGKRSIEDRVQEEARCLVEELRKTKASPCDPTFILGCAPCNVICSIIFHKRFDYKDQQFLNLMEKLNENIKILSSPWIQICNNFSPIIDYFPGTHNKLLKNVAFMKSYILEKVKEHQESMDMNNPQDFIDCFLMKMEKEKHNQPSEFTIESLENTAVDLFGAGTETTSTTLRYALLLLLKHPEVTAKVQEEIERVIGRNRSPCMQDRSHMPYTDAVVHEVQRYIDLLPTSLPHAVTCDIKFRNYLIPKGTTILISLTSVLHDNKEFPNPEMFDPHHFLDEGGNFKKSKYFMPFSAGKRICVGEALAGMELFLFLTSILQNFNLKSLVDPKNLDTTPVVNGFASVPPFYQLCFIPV
Cytochrome P450 3A4, sequence (P08684 whole entry): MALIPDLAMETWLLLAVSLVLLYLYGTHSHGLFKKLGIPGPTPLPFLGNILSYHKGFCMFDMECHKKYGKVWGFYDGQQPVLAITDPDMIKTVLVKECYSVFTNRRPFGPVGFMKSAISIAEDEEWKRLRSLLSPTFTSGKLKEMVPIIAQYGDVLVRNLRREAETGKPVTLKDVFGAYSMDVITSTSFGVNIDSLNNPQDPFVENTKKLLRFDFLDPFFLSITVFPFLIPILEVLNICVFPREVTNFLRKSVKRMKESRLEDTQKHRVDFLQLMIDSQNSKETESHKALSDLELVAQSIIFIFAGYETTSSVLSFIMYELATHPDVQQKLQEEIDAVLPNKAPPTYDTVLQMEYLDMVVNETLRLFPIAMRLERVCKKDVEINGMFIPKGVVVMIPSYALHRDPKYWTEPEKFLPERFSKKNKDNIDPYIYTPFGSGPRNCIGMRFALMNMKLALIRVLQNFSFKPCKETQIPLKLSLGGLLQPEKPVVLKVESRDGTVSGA

SMILES: NC(=O)[C@]12CC3CC(C1)[C@@H](NC(=O)CN1CCCN(c4ccccc4F)S1(=O)=O)C(C3)C2
IC50 [1]: 0.014 µM
IC50 [2]: 0.17 µM

SMILES: CC1(C)CN(CC(=O)N[C@H]2C3CC4CC2C[C@](C(N)=O)(C4)C3)S(=O)(=O)N(c2c(Cl)cc(Cl)cc2Cl)C1
IC50 [1]: 0.005 µM
IC50 [2]: 0.026 µM
inhibition in vivo at 20 mg/kg (Mus musculus [3]): 29.9%

IC50 [1]: 351 µM
IC50 [2]: 15.5 µM
SMILES: NC(=O)[C@]12CC3CC(C1)[C@@H](NC(=O)CN1CCCN(c4ccc(F)cc4)S1(=O)=O)C(C3)C2

IC50 [1]: 0.001 µM
IC50 [2]: 0.002 µM
remaining at 0.5 h [4]: 21%
remaining at 0.5 h [5]: 7%
SMILES: CN(CC(=O)N[C@H]1C2CC3CC1C[C@](C(N)=O)(C3)C2)S(=O)(=O)N(C)c1c(Cl)cc(Cl)cc1Cl
inhibition in vivo at 20 mg/kg (Mus musculus [3]): 33.3%
inhibition in vivo at 20 mg/kg (Mus musculus [6]): 57.8%

IC50 [1]: 0.001 µM
IC50 [2]: 0.001 µM
remaining at 0.5 h [4]: 40%
remaining at 0.5 h [5]: 26%
SMILES: NC(=O)[C@]12CC3CC(C1)[C@@H](NC(=O)CN1CCCCN(c4c(Cl)cc(Cl)cc4Cl)S1(=O)=O)C(C3)C2
inhibition in vivo at 20 mg/kg (Mus musculus [3]): 59.9%
inhibition in vivo at 20 mg/kg (Mus musculus [6]): 51.4%

SMILES: NC(=O)[C@]12CC3CC(C1)[C@@H](NC(=O)CN1CCN(c4c(Cl)cc(Cl)cc4Cl)S1(=O)=O)C(C3)C2
IC50 [1]: 0.187 µM
IC50 [2]: 0.409 µM

SMILES: CC1CN(CC(=O)N[C@H]2C3CC4CC2C[C@](C(N)=O)(C4)C3)S(=O)(=O)N(c2c(Cl)cc(Cl)cc2Cl)C1 (mixture of isomers)
IC50 [1]: 0.001 µM
IC50 [2]: 0.002 µM
remaining at 0.5 h [4]: 93%
remaining at 0.5 h [5]: 78%
inhibition in vivo at 20 mg/kg (Mus musculus [3]): 95.9%
inhibition [7]: 20%
remaining at 0.5 h, 10 µM [8]: 100%
INH (Cytochrome P450 1A2): > 100 µM
INH (Cytochrome P450 2C19): > 100 µM
INH (Cytochrome P450 2D6): > 100 µM
INH (Cytochrome P450 3A4): > 100 µM
INH (Cytochrome P450 2C9): > 100 µM
Cmax [9]: 3.1 µg/mL
half-life [10]: 3.8 h
AUC [11]: 15.7 µg·h/mL
CL/F [12]: 0.7 L/h/kg
bioavailability [13]: 68.8%
inhibition in vivo at 1 mg/kg (Mus musculus [14]): 76.6%
inhibition in vivo at 5 mg/kg (Mus musculus [15]): 90.4%
inhibition in vivo at 10 mg/kg (Mus musculus [16]): 90.7%
Cmax [17]: 6.4 µg/mL
half-life [18]: 3.4 h
AUC [19]: 35.6 µg·h/mL
inhibition in vivo at 10 mg/kg (Cynomolgus monkey [20]): 87%
inhibition in vivo at 10 mg/kg (Cynomolgus monkey [21]): 83%
inhibition in vivo at 10 mg/kg (Cynomolgus monkey [22]): 81%
inhibition (Mus musculus [23]): Dose-dependent effect
solubility [24]: 361 µM (≈ 204 µg/mL)

SMILES: C=C1CN(CC(=O)N[C@H]2C3CC4CC2C[C@](C(N)=O)(C4)C3)S(=O)(=O)N(c2c(Cl)cc(Cl)cc2Cl)C1
IC50 [1]: 0.014 µM
IC50 [2]: 0.008 µM
inhibition in vivo at 20 mg/kg (Mus musculus [3]): 82.1%

SMILES: NC(=O)[C@]12CC3CC(C1)[C@@H](NC(=O)CN1CC4(CC4)CN(c4c(Cl)cc(Cl)cc4Cl)S1(=O)=O)C(C3)C2
IC50 [1]: 0.005 µM
IC50 [2]: 0.023 µM
inhibition in vivo at 20 mg/kg (Mus musculus [3]): 39.6%

— ChEMBL document CHEMBL2034946, “Synthesis and biological evaluation of cyclic sulfamide derivatives as 11β-hydroxysteroid dehydrogenase 1 inhibitors” (ACS Med Chem Lett, 2012)
